Results reported in ChEMBL document CHEMBL5252514, “Conopeptide-Derived κ-Opioid Agonists (Conorphins): Potent, Selective, and Metabolic Stable Dynorphin A Mimetics with Antinociceptive Properties” (J Med Chem, 2016).
Where a SMILES comes first, the peptide text is derived from it.

Columns and labels:
[1] = molecular target: Kappa-type opioid receptor (Homo sapiens, UniProt P41145); experiment: Displacement of [3H]U69593 from human kappa opioid receptor expressed in CHO-K1 cells incubated for 1 hr by 1450 microbeta scintillation counter analysis; assay type: cell-based
Kappa-type opioid receptor, sequence (P41145 whole entry): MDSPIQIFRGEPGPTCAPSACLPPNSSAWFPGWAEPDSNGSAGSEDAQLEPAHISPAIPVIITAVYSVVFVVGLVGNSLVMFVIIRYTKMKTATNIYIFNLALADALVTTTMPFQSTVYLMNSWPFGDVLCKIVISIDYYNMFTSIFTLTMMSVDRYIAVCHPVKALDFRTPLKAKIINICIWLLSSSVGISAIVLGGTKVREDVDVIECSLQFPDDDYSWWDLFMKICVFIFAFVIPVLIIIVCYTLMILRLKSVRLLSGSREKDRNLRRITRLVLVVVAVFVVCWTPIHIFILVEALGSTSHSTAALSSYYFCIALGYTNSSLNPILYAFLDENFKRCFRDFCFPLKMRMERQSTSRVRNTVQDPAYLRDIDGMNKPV
Procedure, shortened: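 Membranes from transiently KOR-transfected CHO-K1 cells (~2 µg/well) used in SPA with 3H-U69,593 (1 nM). Competitor ranged 1 pM–10 µM in 50 mM Tris-HCl pH 7.4, 5 mM MgCl2, 0.1% BSA. Incubated 1 h at room temperature with shaking. Nonspecific binding defined with 10 µM dynorphin A. Sigmoidal dose-response fit; at least three independent experiments in triplicate.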

[2] = Metabolic stability in Wistar rat plasma assessed as half life by HPLC analysis; assay type: ADME, cell-free
Procedure, shortened: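 Peptide at 1 mg/mL in sterile PBS pH 7.4 was mixed 1:1 with thawed, centrifuged Wistar rat plasma supernatant and incubated at 37°C in triplicate. Samples at 0, 1, 2, 3, 4, 6 and 24 h were quenched with acetonitrile and then 2% TFA/water, and analysed by HPLC with inline electrospray MS.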

`CC[C@H](C)[C@H](NC(=O)[C@H](CCC(N)=O)NC(=O)[C@H](CCCNC(=N)N)NC(=O)[C@@H](N)CCCNC(=N)N)C(N)=O` (H-RRQI-NH2) showed a Ki [1] of 23 µM.
With `N=C(N)NCCC[C@@H](NC(=O)[C@@H](CCCNC(=N)N)NC(=O)[C@@H]1CCCN1C(=O)c1ccccc1)C(=O)N[C@@H](CCC(N)=O)C(=O)N[C@H](CN[C@H]1CSSC[C@@H](C(N)=O)NC1=O)CC1CCCCC1` the half-life [2] was 16 h and the Ki [1] was 0.135 µM.
